Screens as filed in PubChem BioAssay.
Compounds with a hit are over-represented: about 6.9% of the library has one in this group of screens.
PostGolgi ctrl: inhibits growth of the yeast control strain | efflux-deficient yeast background strain, growth absorbance A615, 16 h | inhibition, % at 10 µM | 98,000 tested, 5% active | AID 738
FAK inh: inhibitors of human focal adhesion kinase; inhibition, %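 (tested at 7 µM)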; 97,000 tested, 0.84% active; Q05397; biochemical FAK kinase activity assay; in the data active = inhibition above about 19%;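 note: 0% = DMSO and 100% = reference compound high control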
PostGolgi yeast: growth inhibition of a yeast mutant, post-Golgi transport screen. 98,000 tested, 0.9% active. post-Golgi transport phenotypic cell assay. inhibition, % at 10 µM;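 note: yeast cells grown in 1536-well plates; yeast grown about 18 h at 30C before absorbance read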
Calb biofilm kill: kills Candida albicans biofilms. C. albicans biofilm + clotrimazole, Alamar Blue. inhibition, % at 6 µM. 85,000 tested, 0.14% active;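 active = inhibition above 20%; inactive = inhibition below 20%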;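 note: preformed 24 hr biofilms exposed to compound for 48 hr; 0% = biofilm without compound and 100% = blank killed by clotrimazole plus chlorhexidine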
Ecoli tolC: growth inhibitors of E. coli BW25113 tolC mutant | 65,000 tested, 2.2% active | growth inhibition, % at 10 µM (by protocol) | OD615;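 active = growth inhibition at or above a cutoff equal to the mean over every tested compound plus 3 SD, cut at about 60% in these data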;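 note: growth measured after 20 h incubation at 37 °C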
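Test system: tolC-deleted E. coli BW25113 | Medium: LB with kanamycin 50 µg/mL | Compound dosing: Single concentration, 10 µM final per compound | Schedule: 37 °C, 20 h exposure | Measured by: OD at 615 nm | Evaluation: Percent growth inhibition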
PTK2B oligo ant: antagonists of human Pyk2 oligomerization. 99,000 tested, 0.83% active. z-score (the deposit names both 25 µM and 10 µM). Q293 cells, Pyk2 FERM NanoBiT luminescence; stronger effect = lower value. Q14289. AID 1347419;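 active = Z-score of -3 or lower, scaled per plate to the spread of control and sample wells; inactive = z-score above -3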;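 note: negative z-score means lost luminescence so less FERM oligomerization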
Active calls of the source: *; . = not tested or not shown. Cut-off read from the data, not from the text of the source, unless noted: active = inhibition above about 30%; inactive = the rest.

SMILES | PostGolgi ctrl | FAK inh | PostGolgi yeast | Calb biofilm kill | Ecoli tolC | PTK2B oligo ant
O=C(NC1CCCc2ccccc21)C1CCN(S(=O)(=O)c2cccc3nonc23)CC1 (stereo unspecified) | 4.3 | 0.3 | 23.0 | 3.9 | -14.6 | 1.84
COc1cccc(/C(C#N)=C/c2c(-c3ccc(Cl)cc3)nc3c(C)cccn23)c1 | 49.3* | 8.9 | 6.9 | . | . | -1.43
COc1c(C)cc(Br)cc1C(=O)Nc1cccc(-c2nc3ncccc3o2)c1 | 40.7* | -1.6 | -7.2 | . | 37.6 | .
COCCCn1c(SCc2nnc(-c3ccccc3)o2)nc2sc3c(c2c1=O)CCC3 | 99.6* | -13.4 | 63.1* | . | . | 0.34
FC(F)(F)c1cccc(NC(=S)Nc2ccc(Cl)cc2Cl)c1 | 52.7* | -6.0 | 37.5* | . | . | 0.51
O=C(CN1C(=O)c2ccccc2C1=O)Nc1sc2c(c1C(=O)NCC1CCCO1)CCC2 (stereo unspecified) | 4.4 | -3.0 | -0.9 | . | . | -0.04
COCCn1nnnc1C(c1ccc(OC)cc1OC)N1CCN(c2ccccc2)CC1 (stereo unspecified) | 4.0 | -1.5 | -2.0 | -4.7 | 1.0 | -4.11*
Cc1cccc(N/C=C/C(=C(C#N)C#N)N(C)C)c1 | -8.5 | 1.6 | -15.3 | . | . | 0.11
Cc1ccc(-n2ncc3c(NCc4ccc5c(c4)OCO5)ncnc32)c(C)c1 | 38.0* | 4.3 | 4.1 | 4.9 | 4.3 | -2.76
Cn1c2ccccc2c2ncn(CCC3=CCCCC3)c(=O)c21 | 34.0* | 7.9 | -4.0 | 8.8 | 21.7 | -0.29
Cc1cc(C)n(-c2nc(NCCC(C)C)c3c4c(sc3n2)COC(C)(C)C4)n1 | 32.6* | 0.2 | -5.1 | -1.4 | . | -0.9
CCCC(c1nnnn1CC1CCCO1)N1CCN(c2nc3ccccc3s2)CC1 (stereo unspecified) | . | 1.5 | . | -2.5 | . | -2.41
CCCNC(=O)Nc1nccs1 | 8.3 | -2.0 | 4.8 | -2.7 | . | 0.43
Cc1cccc(C(=O)NNC(=O)c2cc3cc4ccccc4nc3s2)c1 | -2.3 | -0.3 | -8.9 | . | . | 0.47
CCc1nc2c(cnn2-c2ccc(Cl)cc2)c(=O)n1-c1ccc(OC)cc1 | 48.5* | 1.3 | 4.2 | 2.3 | 6.1 | 0.86
O=C(N/N=C\c1ccc(Cl)s1)c1cccs1 | 11.9 | 3.1 | 1.8 | . | . | 0.11
Cc1cc2n(n1)C(c1sccc1C)Nc1ccccc1-2 (stereo unspecified) | 8.3 | 2.2 | 15.2 | 11.7 | 21.0 | -0.28
CCCN(CCC)C(=O)CC(c1ccccc1)c1cc(Br)ccc1O (stereo unspecified) | 47.0* | 0.0 | -4.7 | 3.8 | . | -2.63
Cc1cc(N2CCC(C(=O)Nc3ccc(F)cc3)CC2)nc(-c2ccccc2)n1 | 3.8 | 1.5 | -4.2 | 4.4 | 89.4* | -0.04
CCOC(=O)C1C(=O)CC(C)(O)C(C(=O)OCC)C1c1cc(Br)ccc1OC (stereo unspecified) | -1.7 | -0.1 | 11.4 | 1.6 | 6.6 | -0.12
CN(C)c1ccc(/C=N/n2ncc3ccccc32)cc1 | 0.5 | . | 0.8 | 8.5 | 61.5* | 0.54
O=C(Cc1ccc(Br)cc1)c1ccc(O)cc1O | 30.2* | 4.4 | -3.1 | . | 94.9* | -0.9
COc1ccc(NS(=O)(=O)c2ccc3oc(Nc4ccc5c(c4)OCCO5)nc3c2)cc1 | 13.3 | -2.5 | -6.9 | 4.4 | 79.3* | -2.7
CCOc1ccccc1C1C(C(=O)OC)=C(N)OC2=C1C(=O)CCC2 (stereo unspecified) | 7.5 | . | -3.2 | 7.8 | -14.1 | 1.55
Cc1ccc(-n2c(SCc3ccc(C#N)cc3)nnc2-c2ccccn2)cc1 | 19.2 | -0.3 | -5.2 | 9.0 | 14.3 | 0.42
SMILES | PostGolgi ctrl | FAK inh | PostGolgi yeast | Calb biofilm kill | Ecoli tolC | PTK2B oligo ant
CCCNC(=O)c1cc(-c2ccc(OC)cc2)on1 | -2.7 | 0.4 | 3.2 | 2.3 | 2.3 | 0.55
COc1ccc(C(c2nnnn2Cc2cccs2)N2CCN(c3ccccc3F)CC2)cc1 (stereo unspecified) | 17.9 | 8.2 | -1.7 | 4.0 | 12.7 | -3.87*
O=C(O)CCCn1nc(-c2ccccc2)c2ccccc21 | 15.8 | . | -4.2 | 5.0 | 6.5 | .
COc1cc(/C=c2\s/c(=C(/C#N)C(=O)N3CCCC3)n(-c3ccccc3)c2=O)ccc1O | 1.3 | -5.0 | -0.3 | -0.3 | 5.8 | -3.04*
COc1ccccc1C(c1nnnn1Cc1ccccc1)N1CCC(C(N)=O)CC1 (stereo unspecified) | . | -0.3 | . | 9.6 | . | -0.21
O=C1NC2C(NC(=O)N2C2CCCCC2)N1C1CCCCC1 (stereo unspecified) | -5.1 | 1.2 | 4.0 | 6.0 | -10.6 | 0.1
Cc1nn(C)c(N)c1C(O)(c1nccn1C)C(F)(F)F (stereo unspecified) | 2.9 | . | 3.3 | 8.7 | -17.2 | 0.86
c1ccc(-c2c(-c3ccccc3)n(Cc3ccco3)c3ncnc(NCCCn4ccnc4)c23)cc1 | 93.6* | 12.2 | 96.3* | 3.9 | . | -2.25
CCOC(=O)NCC(C#CCN(CC)CC)N(CC)CC (stereo unspecified) | 42.4* | -2.2 | -1.1 | 6.6 | -6.9 | -0.71
O=C(c1n[nH]c(=O)c2ccccc12)N1CCN(c2ccccc2)CC1 | 0.5 | -0.8 | 7.0 | -4.3 | -9.7 | -0.22
CCC(CO)NC(=O)c1cc2c(s1)CCC2 (stereo unspecified) | -3.7 | -0.2 | 31.2* | . | . | -0.14
O=S(=O)(Nc1ccccc1)c1ccc(Oc2ncc(C(F)(F)F)cc2Cl)cc1 | 58.8* | -8.5 | 11.6 | . | . | -0.61
CC1CCC(C(=O)c2c(O)c3ccccc3oc2=O)CC1 (stereo unspecified) | 4.1 | -3.4 | 9.0 | 4.8 | . | -1.25
CC(C)(C)OC(=O)N1CCC[C@H]1c1nnc(SCc2ccccc2Cl)o1 | 10.7 | -0.3 | 9.2 | 10.8 | 35.6 | -1.35
O=C1NN=C(c2ccc(Cl)cc2)CC1c1cccc(Cl)c1 (stereo unspecified) | 45.5* | -0.2 | 12.5 | 4.9 | . | -0.18
CC(=O)Nc1sc2c(c1C(c1ccc(F)cc1)N1CCOCC1)CCCC2 (stereo unspecified) | 19.4 | -1.6 | -2.9 | . | . | -1.87
c1ccc(-n2ncc3c(NCc4ccc5c(c4)OCO5)ncnc32)cc1 | . | -2.4 | . | 7.4 | -0.5 | -0.75
O=C1C2=C(SCCS2)C(=O)N1c1ccccc1 | 22.2 | 1.5 | 3.7 | 6.9 | -6.2 | -0.36
Cc1ccc2nc(NC(=O)CCNS(=O)(=O)c3cccs3)sc2c1 | 36.4* | . | 14.5 | 3.2 | 11.4 | -0.87
CS(=O)(=O)N1CCN(C(=O)c2cccnc2)CC1 | 35.2* | 1.7 | 0.5 | 0.9 | -6.6 | 0.45
CCOC(=O)c1cnc(-n2nc(C)cc2C)nc1NC(C)c1ccccc1 (stereo unspecified) | 44.4* | . | 8.1 | 1.2 | 100.0* | -2.76
CCCn1c(-c2ccccc2)nc2c(=O)n(C)c(=O)[nH]c21 | 35.8* | -3.2 | 3.0 | 5.2 | 6.9 | -0.48
CCC[N+](CC#Cc1ccccc1)(CCC)CC(=O)c1ccc(Cl)cc1 | . | . | . | . | . | 1.66
Cc1cccc(Cn2c(=O)n(CCCC(=O)NCc3ccco3)c(=O)c3ccccc32)c1 | . | . | . | 3.3 | 20.2 | .
CCN1C(=O)N/C(=C/c2ccc(Sc3ccc(C)cc3)o2)C1=O | -2.9 | -1.6 | -4.9 | 2.0 | . | 1.8
COc1ccc(-c2noc(C)c2-c2ccc3ccccc3n2)c(O)c1 | 48.6* | 0.8 | 0.9 | 8.7 | 96.2* | -2.09
CCCc1cc(N2CCCC2)n2nc(C)c(-c3ccccc3)c2n1 | -0.9 | 3.5 | 1.0 | 4.2 | 32.7 | 0.99
